Blank lines part the entries; values can stand above or below the compound they belong to.
Experiments:
[1] = tested on: c-Myc activation; experiment: c-Myc activation sensor luciferase assay in SK-ST stable cells; format: cell-based, human; details: for fold by which IC50 for sensor signal inhibition is higher than that of NTZ: SK-ST cells, PD98059 2hrs, U0126 1hr, Atorvastatin 16hrs
[2] = tested on: phospho c-Myc; experiment: Western blot of endogenous phospho c-Myc in osteosarcoma cells; format: cell-based; details: read-out: IC50 of inhibition of phospho c-Myc level
Method in brief: (§1)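 SKBR3 (McCoy's 5a), lymphoma (RPMI plus 3.96×10-4% 2-mercaptoethanol) and osteosarcoma 1325 (DMEM) cells, all with 10% FBS, at 37°C, 5% CO2, were exposed to test compound as in the sensor assay. Lysates (50μg protein) were immunoblotted for phospho-c-Myc (Thr58/Ser62) and c-Myc, with β-actin as loading control, then ECL and densitometry. IC50 came from a four-parameter nonlinear fit of fold-change against log concentration; ≥3 repeats.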

[3] = tested on: SK-FST xenografts; experiment: SK-FST breast cancer xenograft model in nude mice; format: in vivo; details: 200mg/kg gavage twice a day, about 18 days after implantation
[4] = tested on: SKBR3 cells; experiment: MTS cell toxicity assay in SKBR3 cells; format: cell-based, human
[5] = tested on: phospho c-Myc; experiment: Western blot of endogenous phospho c-Myc in lymphoma cells; format: cell-based; details: read-out: IC50 of inhibition of phospho c-Myc level
Method in brief: as §1

[6] = tested on: c-Myc; experiment: c-Myc inhibition in different cancer cell lines; format: cell-based; details: read-out: IC50 for c-Myc inhibition, range over different cancer cell lines
Method in brief: as §1

[7] = molecular target: full-length firefly luciferase (SK-FST cells) (Photinus pyralis, UniProt P08659); experiment: Full-length firefly luciferase control assay in SK-FST stable cells; format: cell-based; details: 16hrs treatment
full-length firefly luciferase (SK-FST cells), sequence (P08659 whole entry): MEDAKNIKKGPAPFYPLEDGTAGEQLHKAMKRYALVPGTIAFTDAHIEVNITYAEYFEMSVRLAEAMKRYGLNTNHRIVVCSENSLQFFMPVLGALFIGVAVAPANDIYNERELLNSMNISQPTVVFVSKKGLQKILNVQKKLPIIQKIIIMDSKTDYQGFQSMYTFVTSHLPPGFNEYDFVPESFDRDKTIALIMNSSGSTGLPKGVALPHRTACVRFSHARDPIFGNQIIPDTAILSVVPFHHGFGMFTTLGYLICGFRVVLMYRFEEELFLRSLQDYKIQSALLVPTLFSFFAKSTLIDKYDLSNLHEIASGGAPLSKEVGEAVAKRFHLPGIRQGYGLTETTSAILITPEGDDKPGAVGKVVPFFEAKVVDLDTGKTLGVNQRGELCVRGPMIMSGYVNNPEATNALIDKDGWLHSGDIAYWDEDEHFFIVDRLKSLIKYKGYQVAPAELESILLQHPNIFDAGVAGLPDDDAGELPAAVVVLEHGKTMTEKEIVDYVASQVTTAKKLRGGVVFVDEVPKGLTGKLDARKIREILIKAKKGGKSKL
Method in brief: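 SKBR3 cells stably expressing full-length firefly luciferase on a single vector, selected with 3μg/ml puromycin, grown in McCoy's 5a with 10% FBS at 37°C, 5% CO2. Test compound was applied for 16hrs. D-Luciferin (45μg/ml in PBS, pH 7.0) was added to the medium and IVIS images were taken at 2-min intervals until peak. Photon output was normalized to total lysate protein; ≥3 repeats.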

[8] = tested on: SK-ST xenografts; experiment: SK-ST breast cancer xenograft model in nude mice; format: in vivo

- fold by which IC50 for sensor signal inhibition is higher than that of NTZ [1]: about 50 fold
Compound: CC(C)c1c(C(=O)Nc2ccccc2)c(-c2ccccc2)c(-c2ccc(F)cc2)n1CC[C@@H](O)C[C@@H](O)CC(=O)O [Atorvastatin]

Compound: CC(=O)Oc1ccccc1C(=O)Nc1ncc([N+](=O)[O-])s1 [NTZ, nitazoxanide]
- IC50 [2]: 12 nM
- bioluminescent signal of SK-FST xenografts [3]: sustained decrease of the signal
- half-maximal lethal dose (LD50) [4]: about 1 μM
- IC50 [5]: 440 nM
- IC50 [6]: 10 to 500 nM
- IC50 ([1]; Homo sapiens, 16 h, read-out: IC50 for the sensor signal inhibition): ~100 nM
- change of FL signal in SK-FST cells (direct effect on luciferase activity) [7]: no significant changes
- common side effects (diarrhea, vomiting, skin rash) ([8]; 200mg/kg gavage twice a day for 27 days): didn’t observe the common side effects
- tumor growth by gross inspection and caliper measurements ([8]; 200mg/kg gavage twice a day, 27 days after implantation, P=0.00007 vs CMC): drastic inhibition of tumor growth
- bioluminescent signal from SK-ST xenografts (c-Myc activation) ([8]; 200mg/kg gavage twice a day, vs CMC group): greatly inhibited
- caspase-3 staining, average positive cells in each sample ([8]; tumor samples, 200mg/kg gavage twice a day, CMC group 5±2, P<0.03): 23±8 positive cells
- endogenous phospho and c-Myc protein levels in tumor samples ([8]; western blot, NTZ vs CMC group): greatly reduced

- fold by which IC50 for sensor signal inhibition is higher than that of NTZ [1]: about 2000 fold
Compound: COc1cccc(-c2cc(=O)c3ccccc3o2)c1N [PD98059]

- fold by which IC50 for sensor signal inhibition is higher than that of NTZ [1]: ~500 fold
Compound: N#CC(=C(/N)Sc1ccccc1N)/C(C#N)=C(/N)Sc1ccccc1N [U0126]
